The test system of data set [1] is A549. In words: Cytotoxicity against human A549 cells assessed as reduction in cell viability after 72 hrs by MTT assay. Format: functional, cell-based. As to conditions: A549, 72 h. In outline:
(§1)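 Cells in RPMI 1640 with 10% heat-inactivated FBS and penicillin/streptomycin at 37 °C, 5% CO2. Seeded at 4000 per well, adhered overnight, then exposed to graded compound concentrations in triplicate wells for 72 h. MTT (5 mg/mL stock) added for 4 h, dissolved in DMSO, A490 read. IC50 is the concentration reducing viability by 50% versus untreated control.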
On the technique in general: Tetrazolium assays rely on reduction of a dye to a coloured formazan, in cell work by metabolically active cells.

The subject of another data set is NCI-H1650. The experiment in a line: Cytotoxicity against human NCI-H1650 cells assessed as reduction in cell viability after 72 hrs by MTT assay. It counts as functional, cell-based. As to conditions: NCI-H1650, 72 h. In short, it runs like this: as §1
The test system of the next data set is L02. The experiment in a line: Cytotoxicity against human HL7702 cells assessed as reduction in cell viability after 72 hrs by MTT assay. As to conditions: L02, 72 h. It counts as cell-based. In outline:
as §1

Data set [2] is described as follows: Selectivity index, ratio of IC50 for human HL7702 cells to IC50 for human NCI-H1975 cells. It counts as toxicity. In outline: (§2)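 Selectivity index taken as the logarithm of the ratio of the HL7702 IC50 to the cancer-line IC50. […] Not calculated when an IC50 was lacking.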
Data set [3] can be described thus: Selectivity index, ratio of IC50 for human HL7702 cells to IC50 for human H460 cells. It counts as toxicity. In short, it runs like this: as §2
The next data set deals with NCI-H460. In words: Cytotoxicity against human H460 cells assessed as reduction in cell viability after 72 hrs by MTT assay. As to conditions: NCI-H460, 72 h. Format: functional, cell-based. In short, it runs like this: as §1
In another data set the test system is NCI-H1975. In words: Cytotoxicity against human NCI-H1975 cells assessed as reduction in cell viability after 72 hrs by MTT assay. Format: functional, cell-based. As to conditions: NCI-H1975, 72 h. In short, it runs like this:
as §1

Data set [4] in a line: Selectivity index, ratio of IC50 for human HL7702 cells to IC50 for human A549 cells. It counts as toxicity. In outline:
as §2

Data set [5] in a line: Selectivity index, ratio of IC50 for human HL7702 cells to IC50 for human NCI-H1650 cells. It counts as toxicity. In outline: as §2
For data set [6], the system named is A549. The experiment in a line: Anticlonogenic activity against human A549 cells assessed as inhibition of clonogenic growth at 9 uM incubated for 2 days followed by replacement of growth media and measured after 8 days by crystal violet staining-based assay relative to control. Format: functional. In short, it runs like this:
(§3)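 A549 cells grown in 1640 medium with 10% heat-inactivated FBS at 37 °C, 5% CO2. Seeded at 1000 cells per well, then exposed to drug or left untreated. Medium, with or without drug, replaced after 2 days. 8 days later colonies fixed with 1% methanol and 1% formaldehyde, stained with 0.5% crystal violet and photographed. Percent inhibition expressed relative to control.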

The test system of data set [7] is A549. In words: Anticlonogenic activity against human A549 cells assessed as inhibition of clonogenic growth at 3 uM incubated for 2 days followed by replacement of growth media and measured after 8 days by crystal violet staining-based assay relative to control. It counts as functional. In short, it runs like this:
as §3

Results on 14 molecules are retold here after ChEMBL document CHEMBL4152210, “Design, synthesis, anti-lung cancer activity, and chemosensitization of tumor-selective MCACs based on ROS-mediated JNK pathway activation and NF-κB pathway inhibition” (Eur J Med Chem, 2018).

As usually defined, the IC50 is the concentration at which inhibition is half-maximal. Consider `Cc1ccc2nc(NCCN)c3ncc(C)n3c2c1` [BMS-345541], for which the half-inhibitory concentration (IC50) in the data set on A549 [1] came to 8.6 µM; with NCI-H1650, 9.3 µM; in the data set on L02, 15.3 µM; with NCI-H460 it was 2.8 µM; with NCI-H1975, 8 µM. The “log(RatioIC50)” value is listed as 0.28 in [2], 0.74 in [3], 0.25 in data set [4] and 0.22 in data set [5].
Regarding `COc1cc(/C=C/C(=O)CC(=O)/C=C/c2ccc(O)c(OC)c2)ccc1O` [CURCUMIN], the IC50 in the data set with A549 [1] amounted to 6.8 µM; in the data set on L02, 7.2 µM; in the data set with NCI-H460, 8.5 µM; in the data set on NCI-H1975, 1.4 µM. Besides, the “log(RatioIC50)” value is recorded as 0.71 in data set [2], -0.07 in [3], 0.02 in data set [4] and -0.45 in [5].
As for `COc1cc(/C=C2\CN(C(=O)CCC(=O)O)C/C(=C\c3cc(OC)c(OC)c(OC)c3)C2=O)cc(OC)c1OC`, the half-inhibitory concentration (IC50) in the data set with A549 [1] is 17.9 µM; with NCI-H1650, greater than 60 µM; in the data set with L02, greater than 60 µM; in the data set with NCI-H460, greater than 60 µM; in the data set with NCI-H1975 it was greater than 60 µM.
In general, inhibition refers to the change of the read-out against control, counted positive when it falls. In the case of `O=c1[nH]cc(F)c(=O)[nH]1` [FLUOROURACIL], the inhibition at 9 µM in the data set on A549 [6] was 70%. Besides, the inhibition at 3 µM with A549 [7] was 38%.
Regarding `CCC(=O)N1C/C(=C\c2cc(OC)c(OC)c(OC)c2)C(=O)/C(=C/c2cc(OC)c(OC)c(OC)c2)C1`, the IC50 amounted to 0.8 µM with A549 [1]; 4.4 µM in the data set with NCI-H1650; 4.2 µM with L02; 2.7 µM in the data set with NCI-H460; 1.7 µM in the data set with NCI-H1975. Also, the “log(RatioIC50)” value is listed as 0.39 in [2], 0.19 in data set [3], 0.72 in [4] and -0.02 in data set [5].
`COc1ccc(/C=C2\CNC/C(=C\c3ccc(OC)c(OC)c3)C2=O)cc1OC`: the IC50 in the data set with A549 [1] worked out at 2.9 µM; with NCI-H1650, 16.7 µM; with L02 it was 15.1 µM; with NCI-H460, 6.4 µM; in the data set with NCI-H1975 it was 10.3 µM. Also, the “log(RatioIC50)” value is 0.17 in data set [2], 0.37 in data set [3], 0.72 in data set [4] and -0.04 in data set [5].
Turning to `COc1cc(/C=C2\CN(C(=O)C(C)C)C/C(=C\c3cc(OC)c(OC)c(OC)c3)C2=O)cc(OC)c1OC`, the IC50 in the data set with A549 [1] was determined as 0.8 µM; in the data set with NCI-H1650, 10.8 µM; in the data set with L02, 12.2 µM; with NCI-H460, 2 µM; in the data set on NCI-H1975 it was 1.9 µM. Further, the “log(RatioIC50)” value in [2] is reported as 0.81; in [3] it was 0.79; in [4], 1.18; in data set [5], 0.05.
For `COc1ccc(/C=C2\CN(C)C/C(=C\c3ccc(OC)c(OC)c3)C2=O)cc1OC`, the concentration for half-maximal inhibition (IC50) stood at 1.3 µM in the data set with A549 [1]; 9 µM in the data set on NCI-H1650; 18.2 µM in the data set with L02; 3.1 µM in the data set on NCI-H460; 6.6 µM in the data set on NCI-H1975. Moreover, the “log(RatioIC50)” value in [2] was found to be 0.44; in [3], 0.77; in data set [4], 1.15; in data set [5], 0.31.
`CCCN1C/C(=C\c2ccc(OC)c(OC)c2)C(=O)/C(=C/c2ccc(OC)c(OC)c2)C1`: the half-maximal inhibitory concentration (IC50) with A549 [1] worked out at 4.2 µM; with NCI-H1650 it was 16 µM; in the data set on L02, 21 µM; with NCI-H460, 4.1 µM; in the data set with NCI-H1975 it was 11.2 µM. In addition, the “log(RatioIC50)” value in [2] worked out at 0.27; in data set [3] it was 0.71; in [4], 0.7; in data set [5] it was 0.12.
Turning to `COc1cc(/C=C2\CNC/C(=C\c3cc(OC)c(OC)c(OC)c3)C2=O)cc(OC)c1OC`, the IC50 in the data set with A549 [1] came out at 1.2 µM; in the data set on NCI-H1650 it was 4.2 µM; in the data set with L02, 7.6 µM; in the data set with NCI-H460, 1.5 µM; in the data set on NCI-H1975, 4 µM. Besides, the “log(RatioIC50)” value is reported as 0.28 in data set [2], 0.7 in [3], 0.8 in data set [4] and 0.26 in data set [5].
Turning to `COc1cc(/C=C2\CN(C(=O)c3ccccc3F)C/C(=C\c3cc(OC)c(OC)c(OC)c3)C2=O)cc(OC)c1OC`, the half-maximal inhibitory concentration (IC50) is 0.7 µM with A549 [1]; 1.9 µM in the data set on NCI-H1650; 4.4 µM in the data set with L02; 1.5 µM in the data set with NCI-H460; 1.4 µM in the data set with NCI-H1975. Also, the “log(RatioIC50)” value in data set [2] was 0.5; in data set [3], 0.47; in data set [4] it was 0.8; in data set [5], 0.36.
Regarding `O=C1/C(=C/c2ccccc2F)CNC/C1=C\c1ccccc1F`, the IC50 was 2.4 µM with A549 [1]; 1.7 µM in the data set with NCI-H1650; 5.1 µM in the data set on L02; 1.2 µM in the data set with NCI-H460; 1.3 µM in the data set on NCI-H1975. Further, the “log(RatioIC50)” value in data set [2] is on record as 0.59; in [3], 0.63; in data set [4], 0.33; in [5] it was 0.48.
Turning to `CCN1C/C(=C\c2cc(OC)c(OC)c(OC)c2)C(=O)/C(=C/c2cc(OC)c(OC)c(OC)c2)C1`, the IC50 amounted to 4.2 µM in the data set with A549 [1]; 8.2 µM in the data set on NCI-H1650; 12.8 µM in the data set with L02; 4.9 µM in the data set on NCI-H460; 6.5 µM in the data set with NCI-H1975. Moreover, the “log(RatioIC50)” value in [2] came to 0.29; in data set [3] it was 0.42; in data set [4], 0.48; in data set [5] it was 0.19.
With `CCN1C/C(=C\c2ccc(OC)c(OC)c2)C(=O)/C(=C/c2ccc(OC)c(OC)c2)C1`, the IC50 with A549 [1] came to 3.6 µM; in the data set with NCI-H1650, 12 µM; in the data set with L02 it was 9.8 µM; in the data set with NCI-H460, 3.6 µM; in the data set on NCI-H1975, 8.5 µM. Also, the “log(RatioIC50)” value in data set [2] was 0.06; in data set [3], 0.43; in [4], 0.43; in data set [5], -0.09.
